Measurements: ChEMBL document CHEMBL2346527, “Kinase scaffold repurposing for neglected disease drug discovery: discovery of an efficacious, lapatinib-derived lead compound for trypanosomiasis” (J Med Chem, 2013)
Activity calls are given as the source filed them. The rule behind the calls is not given here.

Experiments:
Trypanosoma brucei [1] = assay: Reduction of 2C to 4C equivalents of DNA in bloodstream Trypanosoma brucei after 7 hrs by DAPI staining-based fluorescence microscopy (reference value: 40 %); format: functional; design: scale not given: the % may be the effect or the level left
[2] = tested on: Trypanosoma brucei brucei; assay: Antitrypanosomal activity against Trypanosoma brucei brucei CA427 infected in Swiss Webster mouse assessed as mouse survival at 10 mg/kg, ip bid by hemocytometer (reference value: 5 days); format: functional; settings: route intraperitoneal
Trypanosoma brucei [3] = assay: Antitrypanosomal activity against bloodstream Trypanosoma brucei assessed as increase in 4C equivalents of DNA after 7 hrs by DAPI staining-based fluorescence microscopy (reference value: 25 %); format: functional
Trypanosoma brucei [4] = assay: Inhibition of transferrin receptor-mediated endocytosis in bloodstream Trypanosoma brucei at 8 uM after 7 hrs by flow cytometry
Mus musculus = assay: Toxicity in Swiss Webster mouse infected with Trypanosoma brucei brucei CA427at 40 mg/kg, po; format: organism-based; design: dose 40 mg/kg, route oral; settings: in vivo
Summary of the method: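 Infection used 10^4 T. brucei brucei CA427 cells per mouse. Beginning 24 h later, mice received 40 mg/kg once per day in a multi-day regimen. Blood was checked for parasites over 3 days against untreated infected controls, and drug-related toxicity was noted.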

Brain = assay: Drug uptake in BALB/c mouse brain at 40 mg/kg, po after 24 hrs; format: ADME, organism-based; design: dose 40 mg/kg, route oral; settings: in vivo
Summary of the method: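 Mice received a single oral dose of 40 mg/kg. Drug levels in plasma and brain tissue were measured over 24 hours.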

Trypanosoma brucei [5] = assay: Antitrypanosomal activity against bloodstream Trypanosoma brucei assessed as DNA profile alteration after 7 hrs by propidium iodide staining-based flow cytometry; format: functional, organism-based
Summary of the method: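 Trypanosomes were incubated 7 h with drug or without (control), then stained with propidium iodide. Flow cytometry analysed 10,000 events, and DNA content per cell (2C, 2C-4C, 4C populations) was quantified.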

[6] = tested on: Trypanosoma brucei brucei; assay: Antitrypanosomal activity against Trypanosoma brucei brucei CA427 infected in Swiss Webster mouse assessed as delayed detection of trypanosomes in blood at 10 mg/kg, ip bid after 24 hrs by hemocytometer; format: functional, organism-based; design: dose 10 mg/kg
Summary of the method: (§1)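 Mice were infected with 10^4 T. brucei brucei CA427 cells. From 24 h post-infection, they were dosed i.p. at 10 mg/kg twice per day (20 mg/kg/day). Blood parasitemia was measured each day against untreated control mice.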

[7] = tested on: Trypanosoma brucei brucei; assay: Antitrypanosomal activity against Trypanosoma brucei brucei CA427 infected in Swiss Webster mouse assessed as reduction in replication rate at 10 mg/kg, ip bid measured on day 3 by hemocytometer; format: functional, organism-based; design: dose 10 mg/kg; summary of the method: as §1
[8] = tested on: Trypanosoma brucei brucei; assay: Antitrypanosomal activity against Trypanosoma brucei brucei CA427 infected in Swiss Webster mouse assessed as mouse mortality at 10 mg/kg, po bid by hemocytometer; format: functional, organism-based; design: dose 10 mg/kg
Summary of the method: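 Mice were infected with 10^4 T. brucei brucei CA427 cells. From 24 h post-infection, they were dosed orally at 10 mg/kg twice per day (20 mg/kg/day). Daily parasitemia and survival were followed against untreated control mice.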

Trypanosoma brucei [9] = assay: Antitrypanosomal activity against bloodstream Trypanosoma brucei assessed as reduction in 1K1N cells after 7 hrs by DAPI staining-based fluorescence microscopy; format: functional, organism-based
Summary of the method: (§2)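 After 7 h with or without drug, trypanosomes were stained with DAPI and imaged by single-cell fluorescence microscopy with DIC. Nuclei (N) and kinetoplasts (K) were counted per cell to give the distribution of organelle configurations.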

[10] = tested on: Trypanosoma brucei brucei; assay: Antitrypanosomal activity against bloodstream form Trypanosoma brucei brucei Lister 427 after 48 hrs by hemocytometer; format: functional, organism-based; settings: Lister 427, 48 h
Summary of the method: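 Bloodstream Lister 427 cells were seeded at 2 × 10^3 cells/ml in HMI-9 medium and given drug from 200X DMSO stocks, with DMSO as control. Three independent experiments, each dose in duplicate (n = 6).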

Trypanosoma brucei [11] = assay: Antitrypanosomal activity against bloodstream Trypanosoma brucei assessed as increase in 1K2N cells after 7 hrs by DAPI staining-based fluorescence microscopy; format: functional, organism-based; summary of the method: as §2

**Q.** With `Fc1cccc(COc2ccc(Nc3ncnc4ccc(-c5cccc(N6CCOCC6)c5)cc34)cc2Cl)c1` as the compound, how does the Activity (Trypanosoma brucei [1]) read?
**A.** Its Activity is 25%.

**Q.** And the Survival [2]?
**A.** Its Survival is 9 days.

**Q.** And the Activity (Trypanosoma brucei [3])?
**A.** Its Activity is 40%.

**Q.** What about the inhibition (Trypanosoma brucei [4]) of the same compound?
**A.** Its inhibition is “inactive”.

**Q.** And the Activity (Mus musculus)?
**A.** The Activity was “Toxic”.

**Q.** What about the Drug uptake (Brain) of the same compound?
**A.** The Drug uptake was 5%.

**Q.** And the Activity (Trypanosoma brucei [5])?
**A.** The Activity was “Active”.

**Q.** And the Activity [6]?
**A.** The Activity was “Active”.

**Q.** What about the Activity [7] of the same compound?
**A.** The Activity was “Active”.

**Q.** What about the Activity [8] of the same compound?
**A.** The Activity was “inactive”.

**Q.** What about the Activity (Trypanosoma brucei [9]) of the same compound?
**A.** Its Activity is “Active”.

**Q.** What about the EC50 [10] of the same compound?
**A.** The EC50 was 42 nM.

**Q.** What about the Activity (Trypanosoma brucei [11]) of the same compound?
**A.** Its Activity is “Active”.
